Data taken from ChEMBL document CHEMBL2146398, “Novel interleukin-5 inhibitors based on hydroxyethylaminomethyl-4H-chromen-4-one scaffold” (Bioorg Med Chem, 2012).

target: T1, Interleukin-5 (Mus musculus) (UniProt P04401); assay: Inhibition of IL-5 in mouse Y16 cells at 30 uM after 48 hrs by WST1 assay; assay type: cell-based
T1 sequence (whole entry): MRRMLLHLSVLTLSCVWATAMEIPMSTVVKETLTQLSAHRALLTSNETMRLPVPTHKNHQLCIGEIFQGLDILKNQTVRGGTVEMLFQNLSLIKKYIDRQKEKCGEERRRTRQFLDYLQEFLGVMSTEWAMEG
In short: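 IL-5-dependent pro-B Y16 cells cultured 48 h with 3 units/mL mIL-5, with or without test sample. Proliferation read as cell metabolism by WST-1 reduction. […] Values are means of three independent experiments.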

Q: With `CCCCN(CCO)Cc1coc2cccc(OCC3CCCCC3)c2c1=O` as the compound, how does the inhibition read?
A: 94%

Q: `O=c1c(CN(CCO)Cc2ccc(Cl)cc2)coc2cccc(OCC3CCCCC3)c12` was tested. Which inhibition did it give?
A: 93.4%

Q: `O=c1c(CN(CCO)Cc2ccncc2)coc2cccc(OCC3CCCCC3)c12` was tested. Which inhibition did it give?
A: 94%

Q: How did the inhibition turn out when `COc1ccc(CN(CCO)Cc2coc3cccc(OCC4CCCCC4)c3c2=O)cc1` was run?
A: 94.1%

Q: How did the inhibition turn out when `CC(C)N(CCO)Cc1coc2cccc(OCC3CCCCC3)c2c1=O` was run?
A: 90.2%

Q: With `Cc1ccc(CN(CCO)Cc2coc3cccc(OCC4CCCCC4)c3c2=O)cc1` as the compound, how does the inhibition read?
A: 94.3%

Q: For `O=c1c(CN(CCO)C2CCCCC2)coc2cccc(OCC3CCCCC3)c12`, which inhibition is on record?
A: 94.5%

Q: `O=c1c(CN(CCO)c2ccccc2)coc2cccc(OCC3CCCCC3)c12` was tested. Which inhibition did it give?
A: 94.4%

Q: How did the inhibition turn out when `O=c1c(CN(CCO)Cc2ccccc2)coc2cccc(OCC3CCCCC3)c12` was run?
A: 94.8%

Q: How did the inhibition turn out when `CN(CCO)Cc1coc2cccc(OCC3CCCCC3)c2c1=O` was run?
A: 56%

Q: For `O=c1c(CN(CCO)CC2CCCCC2)coc2cccc(OCC3CCCCC3)c12`, which inhibition is on record?
A: 94.7%

Q: Which inhibition does the source give for `O=c1c(CN(CCO)Cc2ccc(O)cc2)coc2cccc(OCC3CCCCC3)c12` here?
A: 93.7%

Q: With `CCN(CCO)Cc1coc2cccc(OCC3CCCCC3)c2c1=O` as the compound, how does the inhibition read?
A: 79.2%

Q: With `CCCN(CCO)Cc1coc2cccc(OCC3CCCCC3)c2c1=O` as the compound, how does the inhibition read?
A: 93.7%
